Data reported in ChEMBL document CHEMBL4033661, “Small molecules inhibit STAT3 activation, autophagy, and cancer cell anchorage-independent growth” (Bioorg Med Chem, 2017).
One block for each compound: values may come before it. The source made the active and inactive calls. The calls are words filed in the database; no cut-off is given here.

Legend:
[1] = biological target: T1, Maternal embryonic leucine zipper kinase (Homo sapiens, UniProt Q14680); experiment: Inhibition of MELK (unknown origin)
Target sequence in this assay (Q14680 whole entry): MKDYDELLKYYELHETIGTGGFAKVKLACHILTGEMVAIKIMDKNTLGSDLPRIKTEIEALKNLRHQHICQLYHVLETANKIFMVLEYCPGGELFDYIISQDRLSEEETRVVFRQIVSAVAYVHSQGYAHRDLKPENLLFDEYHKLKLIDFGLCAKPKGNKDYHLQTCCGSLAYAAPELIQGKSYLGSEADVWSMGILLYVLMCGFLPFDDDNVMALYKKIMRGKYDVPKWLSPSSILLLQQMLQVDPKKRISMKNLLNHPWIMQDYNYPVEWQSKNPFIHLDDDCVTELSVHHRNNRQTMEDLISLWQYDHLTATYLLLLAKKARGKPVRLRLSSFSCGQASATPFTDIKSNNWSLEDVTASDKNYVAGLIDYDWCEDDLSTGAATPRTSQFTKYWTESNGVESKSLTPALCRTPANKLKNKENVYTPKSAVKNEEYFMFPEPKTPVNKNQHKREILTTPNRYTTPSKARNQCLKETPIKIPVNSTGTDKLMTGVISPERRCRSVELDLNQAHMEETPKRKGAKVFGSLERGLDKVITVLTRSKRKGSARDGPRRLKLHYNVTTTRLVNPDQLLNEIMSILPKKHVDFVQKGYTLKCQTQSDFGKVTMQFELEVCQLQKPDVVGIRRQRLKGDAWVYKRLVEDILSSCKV

[2] = system: MDA-MB-231; experiment: Cytotoxicity against human MDA-MB-231 cells assessed as cell growth inhibition after 3 days by MTT assay; type: functional, cell-based; settings: MDA-MB-231, 72 h
Method in brief: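 MDA-MB-231 cells (10^4/well) in DMEM with 10% FBS at 37 °C, 5% CO2 were plated overnight, then exposed to compounds at the indicated concentrations or 1% DMSO control for 3 d. MTT (5 mg/mL stock) was added for 2 h. Absorbance was read at 570 nm with a 630 nm reference. Values are mean ± SD, n = 3.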

[3] = biological target: Tyrosine-protein kinase CSK (Homo sapiens, UniProt P41240); experiment: Inhibition of CSK (unknown origin)
[4] = system: MDA-MB-231; experiment: Cytotoxicity against human MDA-MB-231 cells assessed as inhibition of anchorage-independent colony formation on soft agar after 10 days by crystal violet staining based assay; type: functional, cell-based; settings: MDA-MB-231, 240 h
Method in brief: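 Base layer 0.5% agar, top layer 0.3% agar containing the cells, both in DMEM with 10% FBS. Feeding medium held compound at the indicated concentrations or 1% DMSO and was changed twice weekly for 10 d at 37 °C, 5% CO2. Colonies were stained with 0.005% crystal violet and counted under a dissecting microscope. Values are mean ± SE of six fields from two independent samples.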

[5] = biological target: Tyrosine-protein kinase Blk (Homo sapiens, UniProt P51451); experiment: Inhibition of BLK (unknown origin)
[6] = biological target: Calcium/calmodulin-dependent protein kinase type II subunit gamma (Homo sapiens, UniProt Q13555); experiment: Inhibition of CaMK2gamma (unknown origin)
[7] = biological target: Signal transducer and activator of transcription 3 (Homo sapiens) (UniProt P40763); experiment: Inhibition of STAT3 at Tyr705 in human MDA-MB-231 cells at 5 uM after 8 hrs by Western blot method; type: cell-based
[8] = biological target: RAC-alpha serine/threonine-protein kinase (Homo sapiens) (UniProt P31749); experiment: Inhibition of Akt phosphorylation in human MDA-MB-468 cells by Western blot method; type: cell-based
[9] = biological target: T1, Maternal embryonic leucine zipper kinase; experiment: Inhibition of MELK (unknown origin) at 20 uM relative to control
Target sequence in this assay (Q14680 whole entry, looked up): as the sequence (Q14680 whole entry) above

[10] = biological target: T1, Maternal embryonic leucine zipper kinase; experiment: Inhibition of MELK in human MDA-MB-468 cells assessed as upregulation of p53-dependent p21WAF1/CIP1 expression at 5 uM by Western blot method; type: cell-based; settings: TDE = time-dependent effect
Method in brief: (§1)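 Cells were treated at 5 µM over 48 h. Total lysates were made in RIPA with protease/phosphatase inhibitors, 30 µg protein was run on 10% SDS-PAGE and moved to nitrocellulose. Primary antibodies were applied overnight at 4 °C, then IRDye 800 anti-mouse or Alexa Fluor 680 anti-rabbit secondaries for 1 h at RT, with infrared imaging. Actin served as loading control. Band changes are given as percent of control, mean ± SD, n = 2.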
Target sequence in this assay (Q14680 whole entry, looked up): as the sequence (Q14680 whole entry) above

[11] = biological target: Signal transducer and activator of transcription 3 (Homo sapiens) (UniProt P40763); experiment: Inhibition of STAT3 phosphorylation in human MDA-MB-231 cells assessed as downregulation of survivin level at 5 uM up to 48 hrs by Western blot method; type: cell-based; method in brief: as §1
[12] = biological target: Tyrosine-protein kinase BTK (Homo sapiens, UniProt Q06187); experiment: Inhibition of BTK (unknown origin)
[13] = biological target: Insulin receptor (Homo sapiens, UniProt P06213); experiment: Inhibition of IR (unknown origin)
[14] = biological target: Fibroblast growth factor receptor 1 (Homo sapiens, UniProt P11362); experiment: Inhibition of FGFR1 (unknown origin)
[15] = biological target: Signal transducer and activator of transcription 3 (Homo sapiens) (UniProt P40763); experiment: Inhibition of STAT3 in human MDA-MB-468 cells assessed as decrease in autophagic flux by measuring accumulation of LC3B-2 level at 5 uM after 4 hrs in presence of bafilomycin A by Western blot method; type: cell-based
Method in brief: (§2)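 Cells were exposed for 4 h to 5 µM compound, DMSO vehicle, or 1% O2 as hypoxic autophagy control. Bafilomycin A1 (100 nM) was added 4 h before harvest. Lysis was in NP40 buffer with protease/phosphatase inhibitors, then 16,300g spin for 15 min at 4 °C, SDS-PAGE and PVDF transfer. Blots were probed overnight at 4 °C with anti-LC3B (1:3000), then HRP secondary (1:10,000) for 2 h, with ECL detection of LC3B-I and LC3B-II.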

[16] = biological target: Tyrosine-protein kinase Lyn (Homo sapiens, UniProt P07948); experiment: Inhibition of LYN B (unknown origin)
[17] = biological target: T1, Maternal embryonic leucine zipper kinase; experiment: Inhibition of MELK in human MDA-MB-468 cells assessed as decrease in cyclin A2 level at 5 uM measured over 48 hrs by Western blot method; type: cell-based; method in brief: as §1
Target sequence in this assay (Q14680 whole entry, looked up): as the sequence (Q14680 whole entry) above

[18] = biological target: Megakaryocyte-associated tyrosine-protein kinase (Homo sapiens, UniProt P42679); experiment: Inhibition of CTK/MATK (unknown origin)
[19] = biological target: Cytoplasmic tyrosine-protein kinase BMX (Homo sapiens, UniProt P51813); experiment: Inhibition of BMX/ETK (unknown origin)
[20] = biological target: Tyrosine-protein kinase JAK3 (Homo sapiens) (UniProt P52333); experiment: Inhibition of JAK3 (unknown origin) at 20 uM
[21] = biological target: Signal transducer and activator of transcription 3 (Homo sapiens) (UniProt P40763); experiment: Inhibition of STAT3 at Tyr705 in human MDA-MB-468 cells at 5 uM after 8 hrs by Western blot method; type: cell-based
[22] = biological target: T1, Maternal embryonic leucine zipper kinase; experiment: Inhibition of MELK in human MDA-MB-468 cells assessed as decrease in p53 phosphorylation at Ser15 residue at 5 uM by Western blot method; type: cell-based; settings: TDE = time-dependent effect; method in brief: as §1
Target sequence in this assay (Q14680 whole entry, looked up): as the sequence (Q14680 whole entry) above

[23] = biological target: Signal transducer and activator of transcription 3 (Homo sapiens) (UniProt P40763); experiment: Inhibition of STAT3 in human MDA-MB-231 cells assessed as decrease in autophagic flux by measuring accumulation of LC3B-2 level at 5 uM after 4 hrs in presence of bafilomycin A by Western blot method; type: cell-based; method in brief: as §2
[24] = biological target: Receptor tyrosine-protein kinase erbB-4 (Homo sapiens, UniProt Q15303); experiment: Inhibition of ERBB4/HER4 (unknown origin)
[25] = biological target: T1, Maternal embryonic leucine zipper kinase; experiment: Inhibition of MELK in human MDA-MB-231 cells assessed as upregulation of p53-dependent p21WAF1/CIP1 expression at 5 uM by Western blot method; type: cell-based; settings: TDE = time-dependent effect; method in brief: as §1
Target sequence in this assay (Q14680 whole entry, looked up): as the sequence (Q14680 whole entry) above

[26] = biological target: Tyrosine-protein kinase Fer (Homo sapiens, UniProt P16591); experiment: Inhibition of FER (unknown origin)
[27] = biological target: Tyrosine-protein kinase JAK1 (Homo sapiens) (UniProt P23458); experiment: Inhibition of JAK1 (unknown origin) at 20 uM
[28] = biological target: Tyrosine-protein kinase JAK2 (Homo sapiens) (UniProt O60674); experiment: Inhibition of JAK2 (unknown origin) at 20 uM
[29] = biological target: Signal transducer and activator of transcription 3 (Homo sapiens) (UniProt P40763); experiment: Inhibition of STAT3 phosphorylation in human MDA-MB-468 cells assessed as down regulation of Bcl-XL level at 5 uM up to 48 hrs by Western blot method; type: cell-based; method in brief: as §1
[30] = biological target: Calcium/calmodulin-dependent protein kinase type 1 (Homo sapiens, UniProt Q14012); experiment: Inhibition of CaMK1alpha (unknown origin)
[31] = biological target: Signal transducer and activator of transcription 3 (Homo sapiens) (UniProt P40763); experiment: Inhibition of STAT3 phosphorylation in human MDA-MB-468 cells assessed as down regulation of survivin level at 5 uM up to 48 hrs by Western blot method; type: cell-based; method in brief: as §1
[32] = system: MDA-MB-468; experiment: Effect on p53 levels in human MDA-MB-468 cells at 5 uM up to 48 hrs by Western blot method; type: functional, cell-based; method in brief: as §1
[33] = biological target: Signal transducer and activator of transcription 3 (Homo sapiens) (UniProt P40763); experiment: Inhibition of STAT3 phosphorylation at Tyr705 in human MDA-MB-231 cells at 5 uM measured at 4 hrs by Western blot method; type: cell-based
[34] = biological target: Signal transducer and activator of transcription 3 (Homo sapiens) (UniProt P40763); experiment: Inhibition of STAT3 phosphorylation at Tyr705 in human MDA-MB-468 cells at 5 uM measured at 4 hrs by Western blot method; type: cell-based
[35] = biological target: T1, Maternal embryonic leucine zipper kinase; experiment: Inhibition of MELK in human MDA-MB-231 cells assessed as decrease in cyclin A2 level at 5 uM measured over 48 hrs by Western blot method; type: cell-based; method in brief: as §1
Target sequence in this assay (Q14680 whole entry, looked up): as the sequence (Q14680 whole entry) above

[36] = biological target: Signal transducer and activator of transcription 3 (Homo sapiens) (UniProt P40763); experiment: Inhibition of STAT3 phosphorylation in human MDA-MB-231 cells assessed as downregulation of Bcl-XL level at 5 uM up to 48 hrs by Western blot method; type: cell-based; method in brief: as §1
[37] = biological target: Angiopoietin-1 receptor (Homo sapiens, UniProt Q02763); experiment: Inhibition of TIE2/TEK (unknown origin)
[38] = biological target: Calcium/calmodulin-dependent protein kinase type II subunit delta (Homo sapiens, UniProt Q13557); experiment: Inhibition of CaMK2delta (unknown origin)
[39] = biological target: Signal transducer and activator of transcription 3 (Homo sapiens) (UniProt P40763); experiment: Inhibition of [gamma32P]-ATP labelled DNA binding to STAT3 dimer (unknown origin) at 5 uM after 4 hrs by electrophoretic mobility shift assay
Method in brief: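 STAT3 consensus oligonucleotide was 5'-labeled with [γ-32P]ATP using polynucleotide kinase. Nuclear protein (2 µg) was incubated with probe for 30 min on ice in 10 mM Tris, 50 mM KCl, 1 mM DTT, 50 µM EDTA, 50 ng/µL poly(dI-dC), pH 7.5. Samples were run on a 4% native polyacrylamide gel in Tris-glycine-EDTA, then the gel was dried and autoradiographed.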

Chain of Signal transducer and activator of transcription 3 (Homo sapiens) (P40763 whole entry): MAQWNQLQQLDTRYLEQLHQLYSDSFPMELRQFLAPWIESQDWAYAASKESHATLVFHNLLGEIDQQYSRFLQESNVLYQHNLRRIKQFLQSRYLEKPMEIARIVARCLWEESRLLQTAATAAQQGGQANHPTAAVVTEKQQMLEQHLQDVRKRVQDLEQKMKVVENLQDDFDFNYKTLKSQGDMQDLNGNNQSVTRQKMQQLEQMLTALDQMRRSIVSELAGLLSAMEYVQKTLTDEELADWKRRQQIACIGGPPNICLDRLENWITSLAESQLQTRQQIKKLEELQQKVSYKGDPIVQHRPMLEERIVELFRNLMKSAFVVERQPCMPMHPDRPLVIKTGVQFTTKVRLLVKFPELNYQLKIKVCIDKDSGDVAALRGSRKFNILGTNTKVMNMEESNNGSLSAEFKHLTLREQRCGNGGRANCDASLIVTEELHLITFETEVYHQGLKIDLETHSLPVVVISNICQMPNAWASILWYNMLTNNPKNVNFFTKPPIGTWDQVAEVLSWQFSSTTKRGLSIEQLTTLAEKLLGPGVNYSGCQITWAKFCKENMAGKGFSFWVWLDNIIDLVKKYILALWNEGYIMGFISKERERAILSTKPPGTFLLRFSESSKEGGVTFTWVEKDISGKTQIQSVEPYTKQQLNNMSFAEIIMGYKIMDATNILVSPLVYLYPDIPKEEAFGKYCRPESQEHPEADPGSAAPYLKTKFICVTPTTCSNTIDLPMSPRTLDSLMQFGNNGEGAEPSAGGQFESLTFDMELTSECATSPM
Chain of RAC-alpha serine/threonine-protein kinase (Homo sapiens) (P31749 whole entry): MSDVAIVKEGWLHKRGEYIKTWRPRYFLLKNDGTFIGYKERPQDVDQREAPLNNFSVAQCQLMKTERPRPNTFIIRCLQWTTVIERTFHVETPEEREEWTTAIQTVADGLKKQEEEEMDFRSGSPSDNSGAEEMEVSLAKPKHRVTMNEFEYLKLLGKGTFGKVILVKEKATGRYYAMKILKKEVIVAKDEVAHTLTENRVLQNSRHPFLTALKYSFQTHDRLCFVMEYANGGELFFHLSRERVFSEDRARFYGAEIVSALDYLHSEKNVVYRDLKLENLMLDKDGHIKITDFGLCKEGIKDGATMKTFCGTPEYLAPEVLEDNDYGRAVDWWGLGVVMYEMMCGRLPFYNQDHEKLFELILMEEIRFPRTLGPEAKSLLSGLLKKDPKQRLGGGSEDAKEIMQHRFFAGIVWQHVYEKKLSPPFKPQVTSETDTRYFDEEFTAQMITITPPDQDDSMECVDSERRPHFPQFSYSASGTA
Chain of Receptor tyrosine-protein kinase erbB-4 (Q15303 whole entry): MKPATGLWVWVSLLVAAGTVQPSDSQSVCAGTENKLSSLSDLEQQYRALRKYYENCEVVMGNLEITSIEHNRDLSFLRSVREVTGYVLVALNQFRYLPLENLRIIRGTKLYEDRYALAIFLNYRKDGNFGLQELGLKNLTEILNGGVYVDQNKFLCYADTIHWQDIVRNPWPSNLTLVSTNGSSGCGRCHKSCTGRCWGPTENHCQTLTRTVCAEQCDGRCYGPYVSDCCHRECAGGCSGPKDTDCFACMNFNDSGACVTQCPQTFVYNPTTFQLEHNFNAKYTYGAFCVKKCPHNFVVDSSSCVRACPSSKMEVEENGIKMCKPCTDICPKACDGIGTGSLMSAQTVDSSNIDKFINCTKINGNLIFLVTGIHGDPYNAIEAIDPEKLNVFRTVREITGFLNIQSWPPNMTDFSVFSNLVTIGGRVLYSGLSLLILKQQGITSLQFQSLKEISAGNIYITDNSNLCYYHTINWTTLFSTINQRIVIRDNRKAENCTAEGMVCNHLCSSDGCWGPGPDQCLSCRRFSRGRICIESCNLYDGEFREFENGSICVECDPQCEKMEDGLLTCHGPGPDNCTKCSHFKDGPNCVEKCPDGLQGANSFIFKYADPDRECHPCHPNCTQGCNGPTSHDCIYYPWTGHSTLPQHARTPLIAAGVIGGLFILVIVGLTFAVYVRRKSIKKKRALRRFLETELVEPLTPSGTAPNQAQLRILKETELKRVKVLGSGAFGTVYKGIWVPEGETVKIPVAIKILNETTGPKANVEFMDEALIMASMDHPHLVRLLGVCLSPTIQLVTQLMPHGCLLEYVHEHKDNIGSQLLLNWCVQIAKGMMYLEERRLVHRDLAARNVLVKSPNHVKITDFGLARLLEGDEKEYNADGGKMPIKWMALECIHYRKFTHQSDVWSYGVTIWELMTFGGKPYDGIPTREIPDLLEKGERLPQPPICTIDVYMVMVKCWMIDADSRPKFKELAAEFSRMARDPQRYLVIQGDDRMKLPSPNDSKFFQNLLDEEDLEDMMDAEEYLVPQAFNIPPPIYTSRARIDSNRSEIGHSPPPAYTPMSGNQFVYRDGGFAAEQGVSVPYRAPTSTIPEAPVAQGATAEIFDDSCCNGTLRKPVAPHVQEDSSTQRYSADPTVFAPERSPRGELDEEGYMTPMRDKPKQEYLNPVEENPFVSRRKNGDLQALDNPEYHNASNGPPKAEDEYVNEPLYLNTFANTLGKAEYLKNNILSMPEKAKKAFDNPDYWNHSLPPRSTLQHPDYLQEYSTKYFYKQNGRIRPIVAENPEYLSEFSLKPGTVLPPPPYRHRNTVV
Chain of Tyrosine-protein kinase JAK1 (Homo sapiens) (P23458 whole entry): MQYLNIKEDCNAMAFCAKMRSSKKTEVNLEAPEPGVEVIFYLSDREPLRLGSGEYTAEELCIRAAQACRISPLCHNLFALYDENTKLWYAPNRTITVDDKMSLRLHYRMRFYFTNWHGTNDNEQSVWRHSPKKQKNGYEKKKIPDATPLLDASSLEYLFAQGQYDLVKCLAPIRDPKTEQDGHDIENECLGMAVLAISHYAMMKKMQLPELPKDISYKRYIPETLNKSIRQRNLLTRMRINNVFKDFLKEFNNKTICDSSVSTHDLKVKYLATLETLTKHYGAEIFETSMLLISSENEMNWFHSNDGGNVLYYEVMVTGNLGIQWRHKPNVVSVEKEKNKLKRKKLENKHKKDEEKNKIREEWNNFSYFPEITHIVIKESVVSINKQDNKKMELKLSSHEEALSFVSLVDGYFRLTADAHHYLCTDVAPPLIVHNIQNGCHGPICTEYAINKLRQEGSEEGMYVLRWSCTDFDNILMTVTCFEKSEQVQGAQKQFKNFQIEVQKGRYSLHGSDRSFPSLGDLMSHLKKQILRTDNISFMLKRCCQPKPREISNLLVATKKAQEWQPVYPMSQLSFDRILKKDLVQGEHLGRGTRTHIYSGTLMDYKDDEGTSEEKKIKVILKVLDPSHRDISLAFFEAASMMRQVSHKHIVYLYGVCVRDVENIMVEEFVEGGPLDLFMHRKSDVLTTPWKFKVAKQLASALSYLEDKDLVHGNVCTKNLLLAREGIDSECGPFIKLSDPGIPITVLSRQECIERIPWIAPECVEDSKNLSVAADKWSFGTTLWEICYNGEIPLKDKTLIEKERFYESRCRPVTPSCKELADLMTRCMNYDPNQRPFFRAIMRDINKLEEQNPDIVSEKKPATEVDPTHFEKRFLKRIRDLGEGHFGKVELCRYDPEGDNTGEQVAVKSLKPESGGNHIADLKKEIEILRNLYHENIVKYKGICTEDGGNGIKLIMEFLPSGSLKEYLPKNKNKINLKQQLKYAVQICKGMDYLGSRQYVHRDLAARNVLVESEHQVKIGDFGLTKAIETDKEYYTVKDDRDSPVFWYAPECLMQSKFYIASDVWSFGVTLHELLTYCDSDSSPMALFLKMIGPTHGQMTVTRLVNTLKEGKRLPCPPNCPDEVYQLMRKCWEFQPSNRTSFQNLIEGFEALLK
Chain of Calcium/calmodulin-dependent protein kinase type 1 (Q14012 whole entry): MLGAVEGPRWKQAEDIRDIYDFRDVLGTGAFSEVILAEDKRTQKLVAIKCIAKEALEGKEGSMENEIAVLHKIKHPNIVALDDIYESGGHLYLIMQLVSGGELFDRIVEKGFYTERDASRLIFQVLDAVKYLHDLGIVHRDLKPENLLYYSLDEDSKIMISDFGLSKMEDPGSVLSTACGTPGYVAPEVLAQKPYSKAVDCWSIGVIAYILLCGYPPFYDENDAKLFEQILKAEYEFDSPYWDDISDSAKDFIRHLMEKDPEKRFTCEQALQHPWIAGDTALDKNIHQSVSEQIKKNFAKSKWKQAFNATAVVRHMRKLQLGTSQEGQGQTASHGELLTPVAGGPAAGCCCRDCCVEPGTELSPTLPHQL

IC50 [1]: 3.5 µM
Structure (SMILES): Nc1ccc2nc(/C=C/c3ccc(C(F)(F)F)cc3)nc(NCCCN3CCOCC3)c2c1

IC50 [3]: > 100 µM
IC50 [5]: 8.8 µM
IC50 [6]: 9.2 µM
inhibition [7]: inactive
inhibition [8]: inactive
inhibition [9]: > 98%
inhibition [10]: Tde
IC50 [12]: 6.7 µM
IC50 [13]: > 100 µM
IC50 [14]: 9 µM
inhibition [15]: Active
IC50 [16]: 10.5 µM
inhibition [17]: Active
IC50 [18]: 14.7 µM
IC50 [1]: 1.4 µM
IC50 [19]: 1.9 µM
inhibition [20]: inactive
inhibition [21]: inactive
inhibition [22]: Tde
inhibition [23]: Active
IC50 [24]: 23.9 µM
inhibition [25]: Tde
IC50 [26]: 42.7 µM
inhibition [27]: inactive
inhibition [28]: inactive
inhibition [29]: Active
IC50 [30]: 6.9 µM
inhibition [33]: Active
inhibition [34]: Active
inhibition [35]: Active
inhibition [36]: Active
IC50 [37]: 1.8 µM
IC50 [38]: 9.1 µM
Structure (SMILES): CCN(CC)CCCC(C)Nc1nc(/C=C/c2c(Cl)cc(Cl)cc2Cl)nc2ccc(N)cc12 (stereo not drawn)
IC50 [4]: 3 to 7 µM
IC50 [2]: 2 µM
inhibition [11]: Active
inhibition [31]: Active
Activity [32]: inactive

inhibition [7]: inactive
inhibition [8]: inactive
inhibition [10]: Tde
inhibition [39]: Active
inhibition [17]: Active
inhibition [21]: inactive
inhibition [22]: Tde
inhibition [25]: Tde
inhibition [29]: Active
inhibition [33]: Active
inhibition [34]: Active
inhibition [35]: Active
inhibition [36]: Active
Structure (SMILES): CCN(CC)CCCC(C)Nc1nc(/C=C/c2ccccc2)nc2cc(Cl)ccc12 (stereo not drawn)
inhibition [11]: Active
inhibition [31]: Active

IC50 [1]: 2.1 µM
Structure (SMILES): CCN(CC)CCCCNc1nc(/C=C/c2c(Cl)cc(Cl)cc2Cl)nc2ccc(N)cc12

Continued, compound first:

Structure (SMILES): CC1CCN(c2nc(/C=C/c3ccccc3)nc3ccccc23)CC1
IC50 [2]: > 10 µM

Structure (SMILES): C(=C\c1nc(N2CCCC2)c2ccccc2n1)/c1ccccc1
IC50 [2]: < 10 µM

Structure (SMILES): CCN(CC)CCNc1nc(/C=C/c2ccc(Cl)cc2)nc2cc3ccccc3cc12
IC50 [2]: < 10 µM
